# Screens: PubChem, Johns Hopkins Ion Channel Center
# KCNQ1 act – potentiators or activators of KCNQ1 channel, primary screen, cell-based, thallium flux, high-throughput; CHO-K1 KCNQ1, thallium flux FluxOR fluorescence; active compounds read high; 310,000 tested, 0.35% active; B-score at 10 µM; Potassium voltage-gated channel subfamily KQT member 1 (Homo sapiens), P51787;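 active means fluorescence ratio B-score, a plate-corrected score, at least three library SD, with initial intensity B-score within 5 SD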
#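 assay system = CHO-K1 cells stably expressing KCNQ1 | medium = assay buffer, equal DMSO in all wells | timing = 37 °C overnight plating, 90-min dark dye load, 20-min compound pretreatment | measured by = kinetic FluxOR thallium fluorescence, 10-s 1-Hz baseline, 110-s post-stimulus read | measure = fluorescence change relative to baseline, converted to B score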
# KCNQ1 block – inhibitors of human KCNQ1 channel, primary screen, cell-based, thallium flux, high-throughput. Potassium voltage-gated channel subfamily KQT member 1 (Homo sapiens), P51787. CHO-K1 KCNQ1, FluxOR thallium flux fluorescence; active compounds read high. B-score at 10 µM. 310,000 tested, 1.3% active;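 active means compounds whose thallium flux B-score, printed positive for inhibition, exceeds three library SD while starting fluorescence stays within three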;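 further: channel opened by potassium depolarization with thallium stimulus after 20 min compound exposure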
# Kir21 block – inhibitors of mouse Kir2.1 inward-rectifier potassium channel; HEK293-Kir2.1, FluxOR thallium flux fluorescence; active compounds read low; B-score at 10 µM; 310,000 tested, 0.85% active; AID 1672, 2009;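 active means fluorescence ratio B-score at or below minus 3 SD of library scores, with starting-brightness B-score within 2 SD, cut at about -4.2 in these data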;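 further: channel flux triggered by added potassium and thallium sulfate stimulus; B-score of peak minus minimum fluorescence over baseline after thallium stimulus; more negative B-score means stronger Kir2.1 block with less thallium influx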
# hERG rescue – hERG rescue from dofetilide block, primary screen, cell-based, CHO-hERG, FluxOR thallium flux, dofetilide IC70; dofetilide IC70 present; Voltage-gated inwardly rectifying potassium channel KCNH2 (Homo sapiens), Q12809; 310,000 tested, 0.51% active; AID 1511, 2009; activation (rescue from dofetilide block), less the hit threshold, % at 10 µM;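 active means activation above the mean of controls blocked by dofetilide plus 5 SD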;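 further: thallium influx through hERG after potassium depolarization seen as dye fluorescence rise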
# KCNK9 inh – KCNK9 potassium channel inhibitors, primary screen, HEK293 cells, thallium flux; Potassium channel subfamily K member 9 (Homo sapiens), Q9NPC2; FluxOR thallium flux fluorescence; active compounds read low; B-score at 10 µM; 310,000 tested, 1.2% active; AID 488922, 2010;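 active means ratio B-score over 3 SD below the library mean, with starting fluorescence within 5 SD of its mean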;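 further: negative B-score means less thallium flux so channel inhibition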
# Target sequence (Q9NPC2 whole entry, looked up): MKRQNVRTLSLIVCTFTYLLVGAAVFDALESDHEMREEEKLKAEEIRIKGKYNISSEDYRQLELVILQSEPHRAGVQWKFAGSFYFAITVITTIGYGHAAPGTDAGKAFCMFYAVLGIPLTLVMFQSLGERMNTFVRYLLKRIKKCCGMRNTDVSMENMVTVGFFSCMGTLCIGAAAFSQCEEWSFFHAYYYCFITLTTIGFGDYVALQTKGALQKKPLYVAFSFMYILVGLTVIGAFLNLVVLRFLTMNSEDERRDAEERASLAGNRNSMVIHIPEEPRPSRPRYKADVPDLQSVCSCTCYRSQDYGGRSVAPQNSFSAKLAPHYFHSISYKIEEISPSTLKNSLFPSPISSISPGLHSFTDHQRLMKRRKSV
# KCNK3 block – human KCNK3 channel inhibitors, primary screen, CHO cells, FluxOR thallium flux, B-score. FluxOR fluorescence; active compounds read low. AID 602410, 2012. B-score at 10 µM. 340,000 tested, 0.84% active;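 active means B-score under library mean minus 4 SD, starting fluorescence ratio at most library mean plus 5 SD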;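 further: more negative B-score means stronger inhibition of thallium flux through KCNK3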
# Numbers stand for hits; - = inactive; . = no result shown. An excerpt weighted towards active compounds, which were near 3.7% of everything screened.
SMILES,KCNQ1 act,KCNQ1 block,Kir21 block,hERG rescue,KCNK9 inh,KCNK3 block
CC(=O)N1CCN(S(=O)(=O)c2cccc(C(=O)OCC(=O)N(CCC#N)c3ccc(F)cc3)c2)CC1,.,.,.,.,.,-
CCCCn1c(=O)nc2n(-c3ccccc3C)c3ccccc3cc-2c1=O,11,-,-,-,-,-
OCCCc1nc2ccccc2n1CCc1ccccc1,-,-,-,-,-,-
O=C(O)C1(c2ccccc2)CCN(S(=O)(=O)c2ccccc2)CC1,-,-,-,-,-,-
N=c1oc2ccccc2cc1-c1nc(-c2ccc(Cl)cc2)cs1,-,-,-,-,-,-
CC(C)(C)C1=CC(=O)C(=O)C(C(C)(C)C)=C1,-,6,-8.6,-,-7.4,-
Cc1cc(/C=N/n2c(COc3ccccc3)nc3ccccc3c2=O)c(O)c([N+](=O)[O-])c1,-,13,-,-,-,-
O=C(NCc1ccc2c(c1)OCO2)c1ccc(CSCc2cccc(Cl)c2)o1,-,-,-,-,-7.5,-
O=C(CN(Cc1ccccc1)S(=O)(=O)c1cccc(C(F)(F)F)c1)NC1CCCCC1,-,-,-,-,-,-
Cc1ccc(C2=NN(C(=O)CCCC(=O)O)C(c3ccc4c(c3)OCO4)C2)cc1 (stereo not drawn),-,-,-,5.5,-,-
CCOC(=O)c1sc2ncnc(NCC(c3cccs3)N(C)C)c2c1C (stereo not drawn),55,-,-,20,-,-
CC(C)c1ccc(OCC(O)CNC(C)c2ccccc2)cc1 (stereo not drawn),-,-,-6.01,-,-,-
CCN(CC(=O)Nc1ccccc1OC)C(=O)c1ccc(N(C)S(=O)(=O)c2ccc(C)cc2)cc1,-,-,-,-,-,-
COc1ccc(NC(=O)CSC2=C(C#N)C(c3ccco3)C(C(=O)Nc3nc4ccccc4s3)=C(C)N2)cc1 (stereo not drawn),-,-,-,-,-,-
COc1cc([N+](=O)[O-])ccc1NC(=O)Nc1ccc2c(c1)OCCO2,-,-,-,4.6,-,-
CCCCOc1ccc(C(=O)NCC(=O)NNC(=O)C2COc3ccccc3O2)cc1 (stereo not drawn),.,.,.,.,.,-
COc1cc(OC)cc(C(=O)NC(=S)N(Cc2ccccc2)C(C)C)c1,27,-,-,16.6,-,-
CCCN(CC(=O)Nc1ccccc1C)C(=O)c1cccc(S(=O)(=O)N2CCN(c3ccccc3)CC2)c1,-,-,-,-,-,-
COc1cc(CO)ccc1Oc1nc2ccccc2n2cnnc12,-,-,-,-,-,-
CC(NC(=S)Nc1ccc([N+](=O)[O-])cc1)c1ccncc1 (stereo not drawn),-,7,-,-,-,-
CCN1C(=O)/C(=C/c2ccc(N3CCCC3)cc2)NC1=S,-,12,-,-,-,-
CC(=O)NCCOC(=O)Nc1sc(=S)n(C)c1C,-,8,-,-,-,-
Cc1cc(Nc2ccccc2)nc(NCc2ccccc2)n1,-,-,-10.7,-,-,-
COc1ccc(CNCCc2ccccc2)cc1OCC(N)=O,-,-,-,-,-,-
Cc1ccc(C)c(NC(=S)NNC(=O)c2cc3c(s2)CCC(C)C3)c1 (stereo not drawn),-,-,-,9.3,-,-
Cc1ccc(Cn2cccc2C2=NC(C)CO2)cc1 (stereo not drawn),-,-,-,-,-,-
CCCCn1c(SCC(=O)c2ccc3c(c2)OCCO3)nnc1-c1ccoc1C,-,-,-4.96,-,-,-
CNC(=O)c1cn2c3c(ccc(Cl)c3c1=O)OC(C)C2 (stereo not drawn),.,.,.,.,.,-
COc1ccc(N2CCN(C(=O)CN3C(=O)NC4(CCCCC4C)C3=O)CC2)cc1 (stereo not drawn),.,.,.,.,.,-
